From ChEMBL document CHEMBL1149738, “New cytotoxic scalarane sesterterpenes from the Dictyoceratid sponge Strepsichordaia lendenfeldi” (J Nat Prod, 1992) come the findings set out here.

Values after ≈ are worked out from the molar mass of the structure shown. Active and inactive are the calls of the source. The calls are words filed in the database; no cut-off is given here.

Series [1] can be described thus: Cytotoxicity against african green monkey CV1 cells. In kind it is cell-based. The following applies: chlorocebus aethiops, cv-1. In short, it runs like this:
(§1)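 Cultured tumour and normal cell lines: P-388 (lymphoid neoplasm, DBA/2 mouse), A-549 (human lung carcinoma), HT-29 (human colon carcinoma) and CV-1 (monkey kidney fibroblast). Potency was expressed as approximate IC50 values in μg/ml.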

Another series has as its system HT-29. Description: Cytotoxicity against human HT-29 cells. In kind it is functional, cell-based. The method in brief: as §1
For a further series, the system named is P388. Put plainly: Cytotoxicity against DBA/2 mouse P388 cells. In kind it is functional, cell-based. The following applies: DBA/2, P388. In short, it runs like this:
as §1

The test system of another series is A549. Put plainly: Cytotoxicity against human A549 cells. In kind it is functional, cell-based. In short, it runs like this:
as §1

The next series relates to Bacillus subtilis. Put plainly: Antimicrobial activity against Bacillus subtilis. The series is classed as functional, organism-based.
The test system of another series is Staphylococcus aureus. Description: Antimicrobial activity against Staphylococcus aureus. The series is classed as functional, organism-based.

For orientation: IC50 means the midpoint of a concentration-inhibition curve. Take `CC[C@@]1(C)CCC[C@]2(C)[C@H]3C[C@H](OC(C)=O)[C@]4(C)[C@@H](C=O)[C@H](C(C)=O)[C@@H](O)C[C@H]4[C@]3(C)CC[C@@H]12`: the outcome in series [1] was Active. Moreover, the outcome in the series on HT-29 was Active. The IC50 in the series on P388 and with A549 was 0.1 µg/mL (≈ 0.211 µM) in each case.
With `CCC(CC(=O)O[C@H]1C[C@@H]2[C@@]3(C)CCC[C@](C)(CC)[C@@H]3CC[C@@]2(C)[C@@H]2CC=C(C(C)=O)[C@H](C=O)[C@@]12C)OC(C)=O` (stereo partly drawn), the half-maximal inhibitory concentration (IC50) is < 0.12 µg/mL with P388 and 0.25 µg/mL (≈ 0.449 µM) with A549. Moreover, the result with Bacillus subtilis was Active.
For the compound `CC[C@@]1(C)CCC[C@]2(C)[C@H]3C[C@H](OC(C)=O)[C@]4(C)[C@@H](C=O)[C@H](C(C)=O)[C@@H](OC(=O)C[C@@H](C)O)C[C@H]4[C@]3(C)CC[C@@H]12`, the result in the series on Staphylococcus aureus and with Bacillus subtilis was Active. The values for the IC50 in the series on P388 and in the series on A549 were 0.23 µg/mL (≈ 0.41 µM) and 0.66 µg/mL (≈ 1.18 µM), respectively.
Consider `CC[C@@]1(C)CCC[C@]2(C)[C@H]3C[C@H](OC(=O)CC(C)OC(C)=O)[C@]4(C)[C@@H](C=O)C(C(C)=O)=CC[C@H]4[C@]3(C)CC[C@@H]12` (stereo partly drawn), for which the outcome in series [1] was Active. For the same compound, the outcome in the series with HT-29 was Active. Moreover, the IC50 with P388 and in the series on A549 was 0.2 µg/mL (≈ 0.368 µM) each time.
On to `CC[C@@]1(C)CCC[C@]2(C)[C@H]3C[C@H](OC(C)=O)[C@]4(C)[C@@H](C=O)[C@H](C(C)=O)[C@@H](OC(C)=O)C[C@H]4[C@]3(C)CC[C@@H]12`, for which the 50% inhibitory concentration (IC50) with P388 was found to be 0.91 µg/mL (≈ 1.76 µM); in the series on A549, 0.88 µg/mL (≈ 1.7 µM). Besides, the outcome in the series on Bacillus subtilis was Active.
Regarding `CCC(=O)O[C@H]1C[C@H]2[C@]3(C)CC[C@H]4[C@@](C)(CC)CCC[C@]4(C)[C@H]3C[C@H](OC(C)=O)[C@]2(C)[C@@H](C=O)[C@@H]1C(C)=O`, the IC50 in the series on P388 and in the series on A549 was 0.67 µg/mL (≈ 1.26 µM) in each case. Also, the outcome in the series on Bacillus subtilis was Active.
For the compound `CCC(O)CC(=O)O[C@H]1C[C@H]2[C@]3(C)CC[C@H]4[C@@](C)(CC)CCC[C@]4(C)[C@H]3C[C@H](OC(C)=O)[C@]2(C)[C@@H](C=O)[C@@H]1C(C)=O` (stereo partly drawn), the outcome in series [1] was Active. For the same compound, the outcome in the series on HT-29 was Active. Further, the IC50 with P388 and in the series with A549 was 0.5 µg/mL (≈ 0.87 µM) each time.
With `CCC(=O)OC(CC)CC(=O)O[C@H]1C[C@@H]2[C@@]3(C)CCC[C@](C)(CC)[C@@H]3CC[C@@]2(C)[C@@H]2CC=C(C(C)=O)[C@H](C=O)[C@@]12C` (stereo partly drawn), the figures for the IC50 in the series with P388 and in the series on A549 were < 0.12 µg/mL and 0.21 µg/mL (≈ 0.368 µM), respectively. Also, the result in the series with Bacillus subtilis was Active.
